# From ChEMBL document CHEMBL4689842, “EUbOPEN Chemogenomics Library wave 1” (2021)
# Test system: HEK-293T
# Experiment: Multiplex assay against HEK293T;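 as to Population Tubulin-Different-Phenotype (%): share of the cells with healthy nuclei that show this phenotype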
# Format: toxicity, cell-based
# Details: human
# Method in brief: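 At seeding, live cells were stained with Hoechst33342, BioTracker Green Microtubule Cytoskeleton Dye, MitoTracker Red and Annexin V Alexa Fluor 680. After compound addition they were imaged on a CQ1 microscope at 37°C and 5% CO2, and CellPathfinder machine-learning gating sorted them into Hoechst high-intensity objects or normal cells, with normal cells further split into healthy, pyknosed or fragmented nuclei and pyknosed cells into mitotic or apoptotic. Tubulin, mitochondrial-mass and membrane-permeability phenotypes are given as per cents of cells with healthy nuclei.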
# [1] = 12 h, 1 µM, compound concentration 1 uM, replicate 1
# [2] = 12 h, 1 µM, compound concentration 1 uM, replicate 2
# [3] = 12 h, 10 µM, compound concentration 10 uM, replicate 1
# [4] = 12 h, 10 µM, compound concentration 10 uM, replicate 2
# [5] = 24 h, 1 µM, compound concentration 1 uM, replicate 1
# [6] = 24 h, 1 µM, compound concentration 1 uM, replicate 2
# [7] = 24 h, 10 µM, compound concentration 10 uM, replicate 1
# [8] = 24 h, 10 µM, compound concentration 10 uM, replicate 2
# [9] = 48 h, 1 µM, compound concentration 1 uM, replicate 1
# [10] = 48 h, 1 µM, compound concentration 1 uM, replicate 2
# [11] = 48 h, 10 µM, compound concentration 10 uM, replicate 1
# [12] = 48 h, 10 µM, compound concentration 10 uM, replicate 2
smiles,measurement,setting,value
N#CCNC(=O)c1ccc(-c2ccnc(Nc3ccc(N4CCOCC4)cc3)n2)cc1 [MOMELOTINIB],Population Apoptotic (%),[1],35%
same,Population Fragmented Nuclei (%),[1],8%
same,Population Healthy Nuclei (%),[1],53%
same,Population Hoechst High Intensity Objects (%),[1],12%
same,Population Membrane Permeable-Phenotype (%),[1],0%
same,Population Mitochondria Different-Phenotype (%),[1],61%
same,Population Mitotic Cells (%),[1],64%
same,Population Normal (%),[1],87%
same,Population Pyknosed Nuclei (%),[1],38%
same,Population Tubulin-Different-Phenotype (%),[1],33%
same,Total Cell Count,[1],303
same,Population Apoptotic (%),[2],8%
same,Population Fragmented Nuclei (%),[2],9%
same,Population Healthy Nuclei (%),[2],52%
same,Population Hoechst High Intensity Objects (%),[2],2%
same,Population Membrane Permeable-Phenotype (%),[2],10%
same,Population Mitochondria Different-Phenotype (%),[2],9%
same,Population Mitotic Cells (%),[2],91%
same,Population Normal (%),[2],97%
same,Population Tubulin-Different-Phenotype (%),[2],21%
same,Total Cell Count,[2],198
same,Population Apoptotic (%),[3],32%
same,Population Fragmented Nuclei (%),[3],6%
same,Population Healthy Nuclei (%),[3],54%
same,Population Hoechst High Intensity Objects (%),[3],6%
same,Population Membrane Permeable-Phenotype (%),[3],4%
same,Population Mitochondria Different-Phenotype (%),[3],70%
same,Population Mitotic Cells (%),[3],67%
same,Population Normal (%),[3],93%
same,Population Pyknosed Nuclei (%),[3],38%
same,Population Tubulin-Different-Phenotype (%),[3],62%
same,Total Cell Count,[3],432
same,Population Apoptotic (%),[4],10%
same,Population Fragmented Nuclei (%),[4],9%
same,Population Healthy Nuclei (%),[4],29%
same,Population Hoechst High Intensity Objects (%),[4],5%
same,Population Membrane Permeable-Phenotype (%),[4],11%
same,Population Mitochondria Different-Phenotype (%),[4],21%
same,Population Mitotic Cells (%),[4],89%
same,Population Normal (%),[4],94%
same,Population Pyknosed Nuclei (%),[4],60%
same,Population Tubulin-Different-Phenotype (%),[4],42%
same,Total Cell Count,[4],251
same,Population Apoptotic (%),[5],38%
same,Population Fragmented Nuclei (%),[5],9%
same,Population Healthy Nuclei (%),[5],58%
same,Population Hoechst High Intensity Objects (%),[5],9%
same,Population Membrane Permeable-Phenotype (%),[5],1%
same,Population Mitochondria Different-Phenotype (%),[5],44%
same,Population Mitotic Cells (%),[5],62%
same,Population Normal (%),[5],90%
same,Population Pyknosed Nuclei (%),[5],31%
same,Population Tubulin-Different-Phenotype (%),[5],34%
same,Total Cell Count,[5],349
same,Population Apoptotic (%),[6],10%
same,Population Fragmented Nuclei (%),[6],10%
same,Population Healthy Nuclei (%),[6],63%
same,Population Hoechst High Intensity Objects (%),[6],1%
same,Population Membrane Permeable-Phenotype (%),[6],14%
same,Population Mitochondria Different-Phenotype (%),[6],9%
same,Population Mitotic Cells (%),[6],89%
same,Population Normal (%),[6],98%
same,Population Pyknosed Nuclei (%),[6],26%
same,Population Tubulin-Different-Phenotype (%),[6],18%
same,Total Cell Count,[6],260
same,Population Apoptotic (%),[7],31%
same,Population Fragmented Nuclei (%),[7],5%
same,Population Healthy Nuclei (%),[7],58%
same,Population Hoechst High Intensity Objects (%),[7],6%
same,Population Membrane Permeable-Phenotype (%),[7],3%
same,Population Mitochondria Different-Phenotype (%),[7],71%
same,Population Mitotic Cells (%),[7],68%
same,Population Normal (%),[7],93%
same,Population Pyknosed Nuclei (%),[7],36%
same,Population Tubulin-Different-Phenotype (%),[7],88%
same,Total Cell Count,[7],423
same,Population Apoptotic (%),[8],17%
same,Population Fragmented Nuclei (%),[8],9%
same,Population Healthy Nuclei (%),[8],41%
same,Population Hoechst High Intensity Objects (%),[8],4%
same,Population Membrane Permeable-Phenotype (%),[8],15%
same,Population Mitochondria Different-Phenotype (%),[8],25%
same,Population Mitotic Cells (%),[8],82%
same,Population Normal (%),[8],95%
same,Population Pyknosed Nuclei (%),[8],49%
same,Population Tubulin-Different-Phenotype (%),[8],78%
same,Total Cell Count,[8],239
same,Population Apoptotic (%),[9],43%
same,Population Fragmented Nuclei (%),[9],19%
same,Population Healthy Nuclei (%),[9],67%
same,Population Hoechst High Intensity Objects (%),[9],4%
same,Population Membrane Permeable-Phenotype (%),[9],3%
same,Population Mitochondria Different-Phenotype (%),[9],16%
same,Population Mitotic Cells (%),[9],56%
same,Population Normal (%),[9],95%
same,Population Pyknosed Nuclei (%),[9],13%
same,Population Tubulin-Different-Phenotype (%),[9],15%
same,Total Cell Count,[9],535
same,Population Apoptotic (%),[10],14%
same,Population Fragmented Nuclei (%),[10],13%
same,Population Healthy Nuclei (%),[10],76%
same,Population Hoechst High Intensity Objects (%),[10],3%
same,Population Membrane Permeable-Phenotype (%),[10],13%
same,Population Mitochondria Different-Phenotype (%),[10],5%
same,Population Mitotic Cells (%),[10],85%
same,Population Normal (%),[10],96%
same,Population Pyknosed Nuclei (%),[10],9%
same,Population Tubulin-Different-Phenotype (%),[10],20%
same,Total Cell Count,[10],437
same,Population Apoptotic (%),[11],37%
same,Population Fragmented Nuclei (%),[11],18%
same,Population Healthy Nuclei (%),[11],69%
same,Population Hoechst High Intensity Objects (%),[11],8%
same,Population Membrane Permeable-Phenotype (%),[11],2%
same,Population Mitochondria Different-Phenotype (%),[11],46%
same,Population Mitotic Cells (%),[11],62%
same,Population Normal (%),[11],91%
same,Population Pyknosed Nuclei (%),[11],11%
same,Population Tubulin-Different-Phenotype (%),[11],79%
same,Total Cell Count,[11],471
same,Population Apoptotic (%),[12],27%
same,Population Fragmented Nuclei (%),[12],14%
same,Population Healthy Nuclei (%),[12],59%
same,Population Hoechst High Intensity Objects (%),[12],4%
same,Population Membrane Permeable-Phenotype (%),[12],13%
same,Population Mitochondria Different-Phenotype (%),[12],24%
same,Population Mitotic Cells (%),[12],72%
same,Population Normal (%),[12],95%
same,Population Pyknosed Nuclei (%),[12],25%
same,Population Tubulin-Different-Phenotype (%),[12],74%
same,Total Cell Count,[12],253
